How the values were obtained:
[1] = molecular target: Aldo-keto reductase family 1 member B1 (Rattus norvegicus, UniProt P07943); assay: Inhibition of Sprague-Dawley rat lens aldose reductase by spectrofluorimetry; assay type: single protein
Procedure, shortened: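 Crude enzyme: supernatant of lenses from 8-week-old rats (250-280 g), homogenized in 135 mM Na/K phosphate pH 7.0 with 0.5 mM PMSF and 10 mM 2-mercaptoethanol, spun 14 000 rpm 30 min. NADP converted to fluorophore with NaOH/imidazole at 60 °C for 10 min, read ex 360/em 460 nm. IC50 from dose-response curves, triplicate, mean ± SE.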

[2] = Inhibition of advanced glycation end product formation after 14 day in phosphate buffer at pH7.4 by spectrofluorimetry; assay type: physicochemical
Procedure, shortened: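 BSA (10 mg/mL stock) in 50 mM phosphate pH 7.4 with 0.02% sodium azide, plus 0.2 M fructose and glucose, incubated with serially diluted samples at 37 °C for 14 days in screw-cap tubes. Aminoguanidine served as reference. Fluorescence read at ex 350/em 450 nm. IC50 from dose-response curves, triplicate, mean ± SE.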

IC50 [1] [µM] | IC50 [2] [µM] | Compound
> 50 | > 500 | C[C@@]12C[C@@]3(O)O[C@@H](O1)[C@]1(COC(=O)c4ccccc4)[C@H]3C[C@@]12O[C@@H]1O[C@H](CO)[C@@H](O)[C@H](O)[C@H]1O [PAEONIFLORIN]
> 50 | > 500 | C[C@@]12C[C@@]3(O)OC(O1)[C@]1(COC(=O)c4ccc(O)cc4)[C@@H]3C[C@@]21O[C@@H]1O[C@H](COC(=O)c2ccccc2)[C@@H](O)[C@H](O)[C@H]1O
> 50 | 177 | Cc1cc2c(cc1O)[C@@H](CO)CO2
> 50 | > 500 | C[C@@]12C[C@@]3(O)OC(O1)[C@]1(COC(=O)c4ccc(O)cc4)[C@@H]3C[C@@]21O[C@H]1O[C@H](COC(=O)c2ccccc2)[C@@H](O)[C@H](O)[C@H]1O
> 50 | > 500 | CO[C@@]12C[C@@H]3C(=O)[C@@](C)(C1)OC(O2)[C@H]3COC(=O)c1ccccc1
> 50 | > 500 | CO[C@H]1O[C@@]2(C)CC(=O)[C@H]3C[C@]2(O[C@@H]2O[C@H](COC(=O)c4ccccc4)[C@@H](O)[C@H](O)[C@H]2O)[C@]13COC(=O)c1ccccc1
> 50 | > 500 | C[C@@]12C[C@@]3(O)O[C@@H](O1)[C@]1(COC(=O)c4ccc(O)cc4)[C@H]3C[C@@]12O[C@@H]1O[C@H](CO)[C@@H](O)[C@H](O)[C@H]1O [OXYPAEONIFLORIN]
> 50 | > 500 | C[C@@]12CC(=O)[C@H]3C[C@]1(O)O[C@H](O2)[C@@H]3COC(=O)c1ccccc1 [PAEONIFLORIGENONE]
36.2 | 10.8 | CCCCO[C@]12C[C@]3(C)OC(O1)[C@]1(COC(=O)c4ccccc4)[C@@H]2C[C@@]31O[C@@H]1O[C@H](CO)[C@@H](O)[C@H](O)[C@H]1O
> 50 | > 500 | COc1ccc(C(C)=O)c(O)c1 [PAEONOL]
> 50 | > 500 | COc1ccc(C(C)=O)c(O[C@@H]2O[C@H](CO[C@@H]3OC[C@H](O)[C@H](O)[C@H]3O)[C@@H](O)[C@H](O)[C@H]2O)c1 [PAEONOLIDE]
28.8 | > 500 | C=C1CC[C@]2(C(=O)O)CC[C@]3(C)C(=CC[C@@H]4[C@@]5(C)CC[C@H](O)[C@@](C)(CO)[C@@H]5CC[C@]43C)[C@@H]2C1
> 50 | > 500 | C[C@@]12C[C@@]3(O)OC(O1)[C@]1(COC(=O)c4ccccc4)[C@@H]3C[C@@]21O[C@@H]1O[C@H](COC(=O)c2ccc(O)cc2)[C@@H](O)[C@H](O)[C@H]1O [NUDANPINOSIDE H]
31.8 | – | O=C(O)CC1(CC(=O)O)CCCC1
> 50 | > 500 | C[C@@]12C[C@@]3(O)O[C@@H](O1)[C@]1(COC(=O)c4ccccc4)[C@@H]3C[C@]12O[C@@H]1O[C@H](COC(=O)c2ccccc2)[C@@H](O)[C@H](O)[C@H]1O [BENZOYLPAEONIFLORIN]
11.4 | > 500 | CC1(C)[C@@H](O)CC[C@]2(C)[C@H]3C=CC4=C(O)C(=O)C(=O)[C@@]4(C)[C@]3(C)CC[C@@H]12 [PALBINONE]
44.6 | 11.3 | C[C@@]12C[C@@]3(O)O[C@@H](O1)[C@]1(COC(=O)c4ccccc4)[C@@H]3C[C@]12O[C@@H]1O[C@H](COC(=O)c2cc(O)c(O)c(O)c2)[C@@H](O)[C@H](O)[C@H]1O [GALLOYLPAEONIFLORIN]

Compound | IC50 [1] [µM] | IC50 [2] [µM]
N=C(N)NN [PIMAGEDINE] | – | 1030
